Laboratory results as given in the M2OR odorant receptor database.
Positions count from the first letter of the chain named.

Columns and labels:
Settings in all cases: stereoisomer not certain
OR5AC2 (Homo sapiens) = target: T1, OR5AC2 (Homo sapiens) (UniProt Q9NZP5)
T1 sequence (whole entry): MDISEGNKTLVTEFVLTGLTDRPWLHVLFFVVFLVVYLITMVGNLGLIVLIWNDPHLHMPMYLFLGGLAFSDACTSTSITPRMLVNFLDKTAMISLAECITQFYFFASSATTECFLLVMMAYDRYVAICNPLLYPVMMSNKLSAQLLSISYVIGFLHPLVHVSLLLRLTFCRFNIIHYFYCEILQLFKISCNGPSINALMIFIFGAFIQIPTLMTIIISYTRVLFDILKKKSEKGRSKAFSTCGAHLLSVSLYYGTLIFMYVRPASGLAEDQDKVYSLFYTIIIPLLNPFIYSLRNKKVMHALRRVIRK
In short: (§1)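 Transient luciferase assays in mammalian cell lines were common, though methods varied by source. The values come from published papers and their supplementary material, with extra details from the original authors when needed. Responsive refers to a measured signal the original authors judged statistically different from baseline, and non-responsive (inactive) to the remainder.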

OR56B4 (Homo sapiens) = target: T2, OR56B4 (Homo sapiens) (UniProt Q8NH76)
T2 sequence (whole entry): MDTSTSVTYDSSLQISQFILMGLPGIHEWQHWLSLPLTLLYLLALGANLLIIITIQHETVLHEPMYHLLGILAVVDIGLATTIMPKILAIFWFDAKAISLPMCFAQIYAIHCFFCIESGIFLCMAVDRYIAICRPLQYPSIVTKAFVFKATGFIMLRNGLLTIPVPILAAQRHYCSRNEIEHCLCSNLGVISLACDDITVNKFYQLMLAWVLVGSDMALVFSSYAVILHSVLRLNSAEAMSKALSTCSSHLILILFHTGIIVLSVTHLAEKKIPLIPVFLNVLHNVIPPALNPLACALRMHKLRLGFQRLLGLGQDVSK
In short: as §1

OR5A1 (Homo sapiens) = target: T3, OR5A1 (Homo sapiens) (UniProt Q8NGJ0)
T3 sequence (whole entry): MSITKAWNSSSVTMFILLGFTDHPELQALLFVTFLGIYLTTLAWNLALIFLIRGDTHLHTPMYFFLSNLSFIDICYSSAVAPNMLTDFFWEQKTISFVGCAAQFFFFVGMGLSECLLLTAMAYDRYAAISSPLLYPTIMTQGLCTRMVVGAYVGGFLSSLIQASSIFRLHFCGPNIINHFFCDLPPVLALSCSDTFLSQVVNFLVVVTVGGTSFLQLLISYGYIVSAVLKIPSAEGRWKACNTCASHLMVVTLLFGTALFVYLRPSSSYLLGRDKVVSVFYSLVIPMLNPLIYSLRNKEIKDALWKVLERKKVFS
In short: as §1

OR5A2 (Homo sapiens) = target: T4, OR5A2 (Homo sapiens) (UniProt Q8NGI9)
T4 sequence (whole entry): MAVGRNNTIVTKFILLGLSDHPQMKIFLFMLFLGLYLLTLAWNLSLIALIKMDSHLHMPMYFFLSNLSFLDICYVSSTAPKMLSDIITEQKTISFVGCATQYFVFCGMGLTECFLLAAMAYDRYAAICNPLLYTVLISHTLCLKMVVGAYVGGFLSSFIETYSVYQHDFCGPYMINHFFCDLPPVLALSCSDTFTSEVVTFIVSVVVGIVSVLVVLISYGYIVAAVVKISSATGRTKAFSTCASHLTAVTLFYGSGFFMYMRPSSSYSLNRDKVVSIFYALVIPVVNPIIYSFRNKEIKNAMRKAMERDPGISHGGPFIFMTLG
In short: as §1

OR5AK2 (Homo sapiens) = target: T5, OR5AK2 (Homo sapiens) (UniProt Q8NH90)
T5 sequence (whole entry): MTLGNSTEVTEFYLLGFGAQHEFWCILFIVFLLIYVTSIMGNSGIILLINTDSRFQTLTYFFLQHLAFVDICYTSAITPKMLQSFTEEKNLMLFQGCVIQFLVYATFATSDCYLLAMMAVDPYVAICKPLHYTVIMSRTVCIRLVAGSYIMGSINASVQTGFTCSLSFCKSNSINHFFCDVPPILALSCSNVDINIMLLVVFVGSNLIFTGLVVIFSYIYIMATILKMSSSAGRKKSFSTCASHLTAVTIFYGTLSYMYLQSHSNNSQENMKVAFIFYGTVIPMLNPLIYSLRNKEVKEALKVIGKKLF
In short: as §1

OR5AN1 (Homo sapiens) = target: T6, OR5AN1 (Homo sapiens) (UniProt Q8NGI8)
T6 sequence (whole entry): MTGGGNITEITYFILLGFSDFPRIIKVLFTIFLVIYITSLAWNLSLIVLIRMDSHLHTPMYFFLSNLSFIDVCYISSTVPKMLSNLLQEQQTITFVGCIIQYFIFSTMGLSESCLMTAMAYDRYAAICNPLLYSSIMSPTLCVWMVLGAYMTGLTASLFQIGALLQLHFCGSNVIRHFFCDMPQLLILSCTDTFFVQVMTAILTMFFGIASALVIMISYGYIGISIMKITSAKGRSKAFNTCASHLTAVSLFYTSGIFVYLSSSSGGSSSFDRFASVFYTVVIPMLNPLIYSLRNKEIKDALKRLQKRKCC
In short: as §1

OR5AP2 (Homo sapiens) = target: T7, OR5AP2 (Homo sapiens) (UniProt Q8NGF4)
T7 sequence (whole entry): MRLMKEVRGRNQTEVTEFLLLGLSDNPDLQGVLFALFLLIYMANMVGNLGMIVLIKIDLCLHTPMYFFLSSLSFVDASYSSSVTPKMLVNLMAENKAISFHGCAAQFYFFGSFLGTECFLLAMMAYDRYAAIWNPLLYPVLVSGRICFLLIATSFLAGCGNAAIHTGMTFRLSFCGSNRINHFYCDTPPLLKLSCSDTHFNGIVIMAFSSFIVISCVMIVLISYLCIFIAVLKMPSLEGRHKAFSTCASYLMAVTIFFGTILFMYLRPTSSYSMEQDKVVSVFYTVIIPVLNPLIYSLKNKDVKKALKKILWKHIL
In short: as §1

OR5A1 D183N = test system: T8, OR5A1 D183N
T8 sequence (whole entry): T3 sequence (whole entry) with D183N
In short: as §1

OR5AC1 (Homo sapiens) = OR5AC1 (Homo sapiens) (UniProt P0C628)
In short: as §1

OR5AL1 (Homo sapiens) = OR5AL1 (Homo sapiens) (UniProt P0C617)
In short: as §1

Measured: odorant receptor agonist call

Chain of OR5AC1 (Homo sapiens) (P0C628 whole entry): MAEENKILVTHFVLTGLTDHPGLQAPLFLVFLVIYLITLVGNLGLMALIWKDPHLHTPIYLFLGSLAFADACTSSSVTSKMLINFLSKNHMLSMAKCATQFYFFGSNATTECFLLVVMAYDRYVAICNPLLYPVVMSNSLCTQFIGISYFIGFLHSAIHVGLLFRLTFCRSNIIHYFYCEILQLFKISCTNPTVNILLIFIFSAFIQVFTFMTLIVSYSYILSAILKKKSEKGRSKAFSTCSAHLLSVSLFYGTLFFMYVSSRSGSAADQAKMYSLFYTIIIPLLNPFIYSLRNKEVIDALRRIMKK
Chain of OR5AL1 (Homo sapiens) (P0C617 whole entry): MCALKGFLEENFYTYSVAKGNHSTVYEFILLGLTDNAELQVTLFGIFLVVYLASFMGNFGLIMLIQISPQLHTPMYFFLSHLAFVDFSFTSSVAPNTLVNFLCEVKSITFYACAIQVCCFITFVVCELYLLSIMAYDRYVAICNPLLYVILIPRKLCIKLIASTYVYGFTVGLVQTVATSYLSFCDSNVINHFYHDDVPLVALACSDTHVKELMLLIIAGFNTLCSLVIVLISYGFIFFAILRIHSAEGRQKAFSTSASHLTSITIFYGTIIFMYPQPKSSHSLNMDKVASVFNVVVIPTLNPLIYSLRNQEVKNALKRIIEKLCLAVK

OCc1ccccc1
inactive: OR5AC2 (Homo sapiens)

CCC(S)C(C)CO (stereo not given)
inactive: OR56B4 (Homo sapiens) | OR5A1 (Homo sapiens) | OR5A2 (Homo sapiens) | OR5AC2 (Homo sapiens) | OR5AK2 (Homo sapiens) | OR5AN1 (Homo sapiens) | OR5AP2 (Homo sapiens)

CCC1OC(C)=C(O)C1=O (stereo not given)
inactive: OR56B4 (Homo sapiens) | OR5A1 (Homo sapiens) | OR5A1 D183N | OR5A2 (Homo sapiens) | OR5AC2 (Homo sapiens) | OR5AK2 (Homo sapiens) | OR5AN1 (Homo sapiens) | OR5AP2 (Homo sapiens)

CC(C)(C)C1CCCCC1OCCCCO (stereo not given)
inactive: OR5AC2 (Homo sapiens)

CC(CC=O)c1ccc(C(C)(C)C)cc1 (stereo not given)
inactive: OR5AC2 (Homo sapiens)

CCCCCC1CCCC(=O)O1 (stereo not given)
active: OR56B4 (Homo sapiens)

CCc1ccc(CC(C)(C)C=O)cc1
inactive: OR5AC2 (Homo sapiens)

CC(=O)c1c(C)c([N+](=O)[O-])c(C(C)(C)C)c([N+](=O)[O-])c1C
inactive: OR56B4 (Homo sapiens) | OR5A1 (Homo sapiens) | OR5A2 (Homo sapiens) | OR5AC1 (Homo sapiens) | OR5AC2 (Homo sapiens) | OR5AK2 (Homo sapiens) | OR5AL1 (Homo sapiens) | OR5AP2 (Homo sapiens)
active: OR5AN1 (Homo sapiens)

CC1=NC(C)C(C)S1 (stereo not given)
inactive: OR56B4 (Homo sapiens) | OR5A1 (Homo sapiens) | OR5A1 D183N | OR5A2 (Homo sapiens) | OR5AC2 (Homo sapiens) | OR5AK2 (Homo sapiens) | OR5AN1 (Homo sapiens) | OR5AP2 (Homo sapiens)

CCC1OC(=O)C(O)=C1C (stereo not given)
inactive: OR56B4 (Homo sapiens) | OR5A1 (Homo sapiens) | OR5A1 D183N | OR5A2 (Homo sapiens) | OR5AC2 (Homo sapiens) | OR5AK2 (Homo sapiens) | OR5AN1 (Homo sapiens) | OR5AP2 (Homo sapiens)

CCCCCCCCC(OC(C)=O)OC(C)=O
inactive: OR5AC2 (Homo sapiens)

CC1CCCCCCCCCCCCC(=O)C1 (stereo not given)
active: OR5AN1 (Homo sapiens)
inactive: OR56B4 (Homo sapiens) | OR5A1 (Homo sapiens) | OR5A2 (Homo sapiens) | OR5AC1 (Homo sapiens) | OR5AC2 (Homo sapiens) | OR5AK2 (Homo sapiens) | OR5AL1 (Homo sapiens) | OR5AP2 (Homo sapiens)

CC(C)=CCCC(C)=CCO
inactive: OR5AC2 (Homo sapiens)

CCCCCC(=O)C(C)C(C)=O (stereo not given)
inactive: OR56B4 (Homo sapiens) | OR5A1 (Homo sapiens) | OR5A2 (Homo sapiens) | OR5AC2 (Homo sapiens) | OR5AK2 (Homo sapiens) | OR5AN1 (Homo sapiens) | OR5AP2 (Homo sapiens)

CC(CO)CS (stereo not given)
inactive: OR56B4 (Homo sapiens) | OR5A1 (Homo sapiens) | OR5A2 (Homo sapiens) | OR5AC2 (Homo sapiens) | OR5AK2 (Homo sapiens) | OR5AN1 (Homo sapiens) | OR5AP2 (Homo sapiens)

CC(=O)OCc1ccccc1
inactive: OR5AC2 (Homo sapiens)

CC(C)CCCC(C)(C)O
inactive: OR5AC2 (Homo sapiens)

CC1=C(O)C(=O)OC1C (stereo not given)
inactive: OR56B4 (Homo sapiens) | OR5A1 (Homo sapiens) | OR5A1 D183N | OR5A2 (Homo sapiens) | OR5AC2 (Homo sapiens) | OR5AK2 (Homo sapiens) | OR5AN1 (Homo sapiens) | OR5AP2 (Homo sapiens)
